Measured values from PubChem BioAssay.
Unmarked numbers belong to inactive results. Records with an inconclusive call do not appear. The source made the active and inactive calls.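 The calls were made as follows, unless noted: active = viability increase at or above a cutoff of the median across tested compounds plus 3 SD (cut at about 8.5% in these data, passing the limit was not always enough); inconclusive = some gains above the cutoff, reason not given; inactive = the rest.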

Legend:
[1] = OD615 S. cerevisiae growth inhibition, permissive medium, pilot counter-assay, permissive growth control for S. cerevisiae lifespan shortening project (AID 705;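 active = growth inhibition above 25% in both replicates, a cutoff set 3 SD above the mean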); settings: OD615, 24 h, at 10 µM, hits give high values
Outline: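 Material: engineered DeaD yeast; compound dosing: one dose 10 µM, DMSO 0.25% final; measure: yeast growth inhibition indicated by reduced 24 h OD615; detection: OD615 turbidity read; incubation: cells pre-grown 4 h, then 24 h compound exposure, 30 °C humidified; medium: permissive synthetic complete medium with raffinose and galactose carbon sources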

[2] = Restrictive medium S. cerevisiae growth inhibition, OD615, pilot screen of yeast lifespan reduction project, restrictive growth control (AID 706;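 active = growth inhibition above a set limit, 3 SD over mean compound inhibition, in both replicates, cut at about 43% in these data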;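 also: modified DeaD lifespan yeast strain shifted to restrictive glucose medium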); settings: OD615, 48 h, at 10 µM, hits give high values
Outline: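 material = engineered S. cerevisiae DeaD strain | medium = glucose-based CSMM-D restrictive medium | times = 4 h pre-incubation, 48 h exposure at 30 °C | technique = OD615 absorbance reading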

[3] = viability gain of MRP-1-high H69AR cells under doxorubicin, pilot screen, MRP-1 activator project, CellTiter-Glo, duplicate (AID 807); settings: H69AR viability with doxorubicin, CellTiter-Glo luminescence; at 10 µM; hits give high values;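 also: compound pretreatment 18-22 h then 72 h combined with doxorubicin; 0% = doxorubicin alone and 100% = vehicle without doxorubicin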
[4] = growth suppression of beta-catenin knockout HCT116, pilot screen, human colon tumor cells (AID 823;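 active = cell viability at or below a set limit in both duplicate runs, the limit being the all-compound median minus 4 SD, cut at about 23% in these data, passing the limit was not always enough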;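 also: 0% = wells killed by 20 µM Hyamine and 100% = untreated DMSO cell wells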); settings: CellTiter-Glo, 60 h, at 10 µM, hits give low values
[5] = growth suppression of PTEN-deleted HCT116, pilot screen, cell-based, HCT116 clonal line, CellTiter-Glo (AID 824;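 active = viability at or below 27.92% in each of two runs, the all-compound median minus 4 SD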;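 also: 0% = 20 µM Hyamine control and 100% = vehicle cell control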); settings: 60 h, at 10 µM, hits give low values
[6] = inhibitors of the yeast RAM network, pilot screen, dse1pr::URA3 reporter, 5-FOA selection (AID 869;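 active = inhibition over a set limit, the all-compound mean plus 3 SD, in both replicate runs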;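 also: 0% = DMSO wells with no growth and 100% = 10 µM 1-NA-PP1 with full growth; RAM network block rescues cells from 5-FOA so hits raise OD615 growth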); settings: S. cerevisiae dse1pr::URA3 5-FOA growth, OD615, 2 d; at 10 µM; hits give high values; strain carries analog-sensitive mutant Cbk1 kinase
[7] = RAM signaling pathway blockade in yeast – S. cerevisiae, Pdr1DBD-CYC8 efflux-inhibited sensitized strain, primary screen (AID 1298;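 active = RAM network inhibition above 8.4% in each of two replicates, 3 SD over the compound average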;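 also: 0% = DMSO untreated cells without growth and 100% = 10 µM 1-NA-PP1 full growth; higher means more yeast growth rescued from 5-FOA killing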); settings: S. cerevisiae cbk1-as DSE1-URA3 strain, 5-FOA growth OD615, 2 d; at 50 µM; hits give high values

| Compound | growth inhibition [1] [%] | growth inhibition [2] [%] | viability increase [3] [%] | viability [4] | viability [5] | inhibition [6] [%] | RAM network inhibition [7] [%] |
| --- | --- | --- | --- | --- | --- | --- | --- |
| CCN(CC)Cc1c[nH]c2c(C(=O)OC)cccc12 | -11.4 | -23.5 | -4.51 | 101% | 94.9% | 2 | -1.31 |
| Brc1ccc(-c2nnc3sc(CNCc4ccc5c(c4)OCO5)cn23)cc1 | 5.46 | 20.8 | -0.67 | 99.6% | 99.8% | 1.17 | 1.64 |
| Cc1ccsc1-c1nc(CSCC(=O)NCc2ccc3c(c2)OCO3)c(C)o1 | -9.04 | 2.91 | -0.27 | 87.2% | 84% | 0.83 | 9.63 |
| CC(=O)c1c(N(C)C)ccnc1C(F)(F)F | -3.09 | 8.03 | -2.95 | 107% | 95.4% | 1.92 | 0.62 |
| CN1CCN(CCCNC(=O)c2ccc3c(c2)N(Cc2ccccc2)CCS3)CC1 | -2.21 | -12.1 | -5.47 | 64.8% | 67.4% | 0.9 | 4.28 |
| CCc1nccn1S(=O)(=O)c1ccc(OC)c(OC)c1 | -17.4 | -10 | -0.29 | 100% | 93.3% | 1.67 | 0.47 |
| CCN(CC)CCCNc1nc2ccccc2[nH]1 | -4 | -5.4 | -0.63 | 99% | 98.3% | 0.52 | 4.31 |
| Cc1ccc2c(c1)N(CCCC(=O)NCc1ccc3c(c1)OCO3)C(=O)CO2 | -5.25 | -25.1 | -6.26 | 95.4% | 83.9% | 0.43 | 1.64 |
| COc1ccc(Cn2c(=O)[nH]c3cc(C(=O)NCCCN4CCCCC4)ccc3c2=O)cc1 | -4.93 | -8.5 | -2.31 | 74.5% | 77.4% | 0.53 | 4.83 |
| Nc1nnc(N2CCc3ccccc32)s1 | -1.08 | 16.4 | -4.19 | 105% | 102% | 0.805 | 0.42 |
| O=C(CSCCNS(=O)(=O)c1ccccc1)Nc1ccccc1 | -6.82 | -4.2 | -2.84 | 91% | 91.6% | 1.77 | 0.37 |
| Cn1c(=O)oc2cc(S(=O)(=O)NCCCN3CCCC3=O)ccc21 | -7.4 | -6.43 | -2.65 | 99% | 98.7% | 0.615 | 0.74 |
| Cn1c(C(=O)NC2CCCCC2)cc2c(=O)n(C)c3ccccc3c21 | -10.6 | -6.48 | -1.7 | 88% | 73.8% | 1.46 | 4.6 |
| CC(NC(=O)c1ccco1)C(c1cccs1)N1CCN(c2ccccc2)CC1 (stereo unspecified) | -5.64 | -18.3 | -1.36 | 87.7% | 81.2% | 1.74 | 5.06 |
| Clc1ccc(-c2nnc(N3CCCC3)nn2)cc1 | -7.18 | 4.79 | -2.71 | 86.6% | 92.2% | 0.995 | 0.52 |
| CCOC(=O)N1CCC(C(=O)Nc2ccc(OCC)cc2)CC1 | 5.44 | -3.75 | -1.27 | 88% | 93.9% | 0.495 | 6.44 |
| CC(=O)NC(O)C(=O)c1ccccc1 (stereo unspecified) | 5.71 | 3.38 | -2.24 | 97% | 89.6% | -0.095 | 3.35 |

| Compound | growth inhibition [1] [%] | growth inhibition [2] [%] | viability increase [3] [%] | viability [4] | viability [5] | inhibition [6] [%] | RAM network inhibition [7] [%] |
| --- | --- | --- | --- | --- | --- | --- | --- |
| COC(=O)c1c(NC(=O)CCCC(=O)O)sc(C)c1C | -6.98 | 3.54 | -3.07 | 91.8% | 87.9% | 0.305 | 3.63 |
| Cc1ccc(NC(=O)C2CCCN2S(=O)(=O)c2ccc3c(c2)CCC(=O)N3)cc1Cl (stereo unspecified) | -9.43 | 8.74 | 3.52 | 81.8% | 85.8% | 2.66 | 3.45 |
| CSc1nc(C)cc(SCCO)n1 | -3.2 | 8.15 | -1.79 | 105% | 102% | 0.695 | 0.46 |
| CCCN(CCC)C(=O)c1ccc2c(c1)N(Cc1ccccc1)C(=O)CS2=O (stereo unspecified) | 2.79 | -7.64 | -2.62 | 88.1% | 83.4% | 0.885 | 1.55 |
| Cc1nc2ccc(S(=O)(=O)NC(C(=O)N3CCCCCC3)C(C)C)cc2s1 (stereo unspecified) | -11.3 | -4.58 | -1.12 | 97.5% | 87.8% | 2.01 | 2.77 |
| O=C(O)c1cc(S(=O)(=O)N2CCCCCC2)c(Cl)cc1Cl | -2.36 | -0.81 | -0.57 | 90.4% | 101% | 1.18 | 6.2 |
| CCOCCCNC(=O)C(NC(=O)CC1NC(=O)NC1=O)c1ccc(Cl)cc1 (stereo unspecified) | -4.46 | 1.68 | 0.89 | 107% | 96.1% | 2.61 | 1.81 |
| O=C(CC12CC3CC(CC(C3)C1)C2)N1CCOCC1 | 6.71 | 1.68 | -0.17 | 102% | 102% | 1.39 | 7.72 |
| c1ccc(-c2cnc(-c3cccnc3)o2)cc1 | 0.08 | 7.29 | -4.72 | 95.5% | 94.4% | 2.12 | 1.68 |
| COc1ccc(C(c2sc3ncnn3c2O)N2CC(C)OC(C)C2)cc1OC (stereo unspecified) | 0.335 | -6.37 | -1 | 102% | 87.3% | 0.55 | 0.12 |
| CCCCSc1nnc(C)c(=O)[nH]1 | -8.76 | -12.2 | -0.85 | 97.6% | 102% | 1.26 | 7.32 |
| CCN(CC)CCCNC(=O)c1cc2c(-c3ccc(Cl)cc3)nn(C)c2s1 | 0.63 | 17.3 | -8.12 | 1.68% (active) | 1.82% (active) | -0.18 | -0.36 |
| O=C(Nc1nnc(-c2ccco2)o1)C1CCCCC1 | -17 | -13.8 | -1.58 | 99.1% | 93.2% | 1.52 | 0.58 |
| O=C(CSc1nnc(Cc2cc(=O)[nH]c(=O)[nH]2)n1-c1ccc(F)cc1)NC1CCCC1 | -14.8 | -7.13 | -1.18 | 105% | 102% | 0.96 | 6.6 |
| CC(C)C(=O)Nc1nnc(-c2ccccc2)o1 | -5.24 | -0.51 | -2.2 | 102% | 101% | 0.64 | -0.68 |
| CC1CCc2c(sc3nc(SCc4nc(-c5ccccc5)no4)n(C)c(=O)c23)C1 (stereo unspecified) | -3.38 | -5.98 | 1.25 | 94% | 89% | 2.21 | 2.32 |
